Measurements taken from ChEMBL document CHEMBL4177603 (Bioorg Med Chem Lett, 2017).

Experiments:
[1] = Solubility of the compound in aqueous buffer at pH 4.2; type: physicochemical
[2] = Solubility of the compound in aqueous buffer at pH 5.5; type: physicochemical
[3] = Solubility of the compound in aqueous buffer at pH 7.1; type: physicochemical
[4] = target: Sodium channel protein type 1 subunit alpha (Homo sapiens, UniProt P35498); assay: Inhibition of human Nav1.1 expressed in HEK cells by patch clamp electrophysiology method; type: cell-based
[5] = target: Sodium channel protein type 10 subunit alpha (Homo sapiens, UniProt Q9Y5Y9); assay: Inhibition of human Nav1.8 expressed in HEK cells by automated patchXpress electrophysiology method; type: cell-based
[6] = Clearance in dog plasma at 0.3 mg/kg, iv via infusion for 0.5 hrs; type: ADME, organism-based, Canis lupus familiaris
[7] = Unbound clearance in dog plasma at 0.3 mg/kg, iv via infusion for 0.5 hrs; type: ADME, organism-based, Canis lupus familiaris; conditions: in vivo
[8] = Clearance in bile duct cannulated rat at 0.3 mg/kg, iv via infusion for 1 hr; type: ADME, organism-based; conditions: in vivo
Method in brief: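 Plasma clearance was taken from a study in bile duct cannulated rats.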

[9] = Unbound clearance rat plasma at 0.3 mg/kg, iv via infusion for 1 hr; type: ADME, organism-based; conditions: in vivo
[10] = Intrinsic clearance in rat hepatocytes assessed per million cells; type: ADME, cell-based, Hepatocyte; conditions: read-out: CLH
[11] = Permeability in RRCK cells; type: ADME, cell-based, Canis lupus familiaris, MDCKII-LE; conditions: dog, MDCK; read-out: permeability
[12] = target: Sodium channel protein type 8 subunit alpha (Rattus norvegicus, UniProt O88420); assay: Inhibition of rat Nav1.6 expressed in HEK cells by patch clamp electrophysiology method; type: cell-based
Sodium channel protein type 8 subunit alpha, sequence (O88420 whole entry): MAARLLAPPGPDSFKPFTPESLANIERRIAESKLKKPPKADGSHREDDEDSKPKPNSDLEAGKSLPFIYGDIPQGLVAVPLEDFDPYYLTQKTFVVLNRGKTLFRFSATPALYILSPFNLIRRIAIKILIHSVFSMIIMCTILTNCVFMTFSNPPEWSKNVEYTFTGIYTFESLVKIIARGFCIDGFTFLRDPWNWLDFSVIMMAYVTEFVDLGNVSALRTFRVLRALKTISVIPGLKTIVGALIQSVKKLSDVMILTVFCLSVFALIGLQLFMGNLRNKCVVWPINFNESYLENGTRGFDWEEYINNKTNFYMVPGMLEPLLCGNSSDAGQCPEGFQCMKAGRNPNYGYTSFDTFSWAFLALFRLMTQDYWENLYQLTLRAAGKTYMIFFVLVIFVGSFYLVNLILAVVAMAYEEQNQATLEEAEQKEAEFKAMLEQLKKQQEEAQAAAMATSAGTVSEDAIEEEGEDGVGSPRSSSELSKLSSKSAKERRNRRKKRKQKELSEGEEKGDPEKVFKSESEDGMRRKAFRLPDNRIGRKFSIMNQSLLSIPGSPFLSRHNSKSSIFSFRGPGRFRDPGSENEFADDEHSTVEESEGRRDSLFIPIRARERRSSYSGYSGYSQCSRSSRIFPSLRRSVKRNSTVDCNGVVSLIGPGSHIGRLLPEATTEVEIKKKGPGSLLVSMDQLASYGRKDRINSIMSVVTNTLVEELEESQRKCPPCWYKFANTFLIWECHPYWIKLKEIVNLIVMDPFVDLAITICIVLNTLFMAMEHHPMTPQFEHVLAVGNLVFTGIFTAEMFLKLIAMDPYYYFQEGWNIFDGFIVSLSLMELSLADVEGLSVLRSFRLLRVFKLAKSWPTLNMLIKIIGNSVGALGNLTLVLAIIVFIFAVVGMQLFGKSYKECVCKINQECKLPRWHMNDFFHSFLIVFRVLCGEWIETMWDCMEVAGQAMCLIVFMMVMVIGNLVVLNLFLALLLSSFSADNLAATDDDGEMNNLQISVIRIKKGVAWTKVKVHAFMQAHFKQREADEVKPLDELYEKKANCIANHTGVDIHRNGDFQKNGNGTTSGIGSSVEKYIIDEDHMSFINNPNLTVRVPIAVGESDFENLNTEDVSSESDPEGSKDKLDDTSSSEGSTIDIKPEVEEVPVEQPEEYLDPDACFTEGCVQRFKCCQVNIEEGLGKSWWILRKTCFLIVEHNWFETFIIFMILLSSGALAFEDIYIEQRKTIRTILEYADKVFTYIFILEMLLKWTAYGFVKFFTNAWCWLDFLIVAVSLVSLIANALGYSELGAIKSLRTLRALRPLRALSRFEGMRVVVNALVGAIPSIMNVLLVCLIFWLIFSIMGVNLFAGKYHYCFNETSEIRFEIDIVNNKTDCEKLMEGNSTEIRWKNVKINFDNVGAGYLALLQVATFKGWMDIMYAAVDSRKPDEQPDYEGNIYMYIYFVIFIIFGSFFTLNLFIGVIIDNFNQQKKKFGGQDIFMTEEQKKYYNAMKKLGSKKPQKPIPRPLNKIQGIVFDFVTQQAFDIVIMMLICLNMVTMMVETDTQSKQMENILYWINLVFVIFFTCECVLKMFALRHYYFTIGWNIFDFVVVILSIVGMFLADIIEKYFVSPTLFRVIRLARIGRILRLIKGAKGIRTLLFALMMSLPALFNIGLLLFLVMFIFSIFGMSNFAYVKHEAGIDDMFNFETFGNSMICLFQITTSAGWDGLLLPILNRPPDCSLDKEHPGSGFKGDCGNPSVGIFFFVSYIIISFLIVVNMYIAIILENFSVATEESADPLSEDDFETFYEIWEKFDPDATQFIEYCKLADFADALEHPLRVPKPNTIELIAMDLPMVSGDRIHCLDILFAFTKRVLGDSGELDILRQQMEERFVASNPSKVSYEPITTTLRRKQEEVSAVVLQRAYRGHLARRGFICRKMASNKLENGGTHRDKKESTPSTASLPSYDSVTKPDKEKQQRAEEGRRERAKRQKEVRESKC

[13] = target: Adenosine receptor A2a (Homo sapiens) (UniProt P29274); assay: Agonist activity at recombinant human full-length adenosine A2a receptor expressed in HEK293 cells assessed as effect on impedance at 10 uM by cellular dielectric spectroscopic method relative to control; type: functional, cell-based
[14] = target: T1, Alpha-1A adrenergic receptor (Homo sapiens) (UniProt P35348); assay: Agonist activity at recombinant human alpha1a receptor expressed in CHOK1 cells assessed as increase in calcium flux at 10 uM by fluorescence assay relative to control; type: functional, cell-based
T1 sequence (whole entry): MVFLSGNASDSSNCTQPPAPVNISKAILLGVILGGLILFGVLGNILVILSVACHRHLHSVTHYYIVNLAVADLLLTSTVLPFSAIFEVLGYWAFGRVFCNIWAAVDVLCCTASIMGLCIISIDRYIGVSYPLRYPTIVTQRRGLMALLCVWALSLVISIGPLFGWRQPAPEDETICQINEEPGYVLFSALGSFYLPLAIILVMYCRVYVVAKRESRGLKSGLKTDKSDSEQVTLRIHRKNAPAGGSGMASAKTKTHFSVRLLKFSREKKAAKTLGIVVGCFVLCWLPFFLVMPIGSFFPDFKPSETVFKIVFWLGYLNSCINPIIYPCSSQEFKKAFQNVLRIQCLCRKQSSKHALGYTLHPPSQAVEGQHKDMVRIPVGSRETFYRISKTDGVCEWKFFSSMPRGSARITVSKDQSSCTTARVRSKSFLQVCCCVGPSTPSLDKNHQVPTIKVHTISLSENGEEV

[15] = target: Alpha-2A adrenergic receptor (Homo sapiens) (UniProt P08913); assay: Agonist activity at recombinant human alpha2a receptor at 10 uM relative to control; type: functional
Alpha-2A adrenergic receptor (Homo sapiens), sequence (P08913 whole entry): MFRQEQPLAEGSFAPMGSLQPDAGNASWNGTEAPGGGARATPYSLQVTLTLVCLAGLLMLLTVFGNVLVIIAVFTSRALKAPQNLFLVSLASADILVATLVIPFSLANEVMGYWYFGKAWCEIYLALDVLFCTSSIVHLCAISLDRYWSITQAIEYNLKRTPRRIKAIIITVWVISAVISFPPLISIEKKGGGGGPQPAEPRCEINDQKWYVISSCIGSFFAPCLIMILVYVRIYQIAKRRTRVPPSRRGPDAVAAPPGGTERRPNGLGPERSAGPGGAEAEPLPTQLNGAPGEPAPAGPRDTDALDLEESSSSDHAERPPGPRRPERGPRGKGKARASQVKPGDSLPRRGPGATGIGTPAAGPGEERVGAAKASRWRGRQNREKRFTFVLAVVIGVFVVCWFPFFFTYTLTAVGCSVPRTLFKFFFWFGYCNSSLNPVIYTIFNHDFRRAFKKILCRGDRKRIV

[16] = target: Histamine H3 receptor (Homo sapiens) (UniProt Q9Y5N1); assay: Agonist activity at recombinant human H3 receptor expressed in CHOK1 cells assessed as increase in cAMP accumulation at 10 uM measured after 10 mins by HTRF assay relative to control; type: functional, cell-based
[17] = target: T2, Muscarinic acetylcholine receptor M1 (Homo sapiens) (UniProt P11229); assay: Agonist activity at human M1 receptor expressed in CHOK1 cells assessed as increase in calcium flux at 10 uM by fluorimetric method relative to control; type: functional, cell-based
T2 sequence (whole entry): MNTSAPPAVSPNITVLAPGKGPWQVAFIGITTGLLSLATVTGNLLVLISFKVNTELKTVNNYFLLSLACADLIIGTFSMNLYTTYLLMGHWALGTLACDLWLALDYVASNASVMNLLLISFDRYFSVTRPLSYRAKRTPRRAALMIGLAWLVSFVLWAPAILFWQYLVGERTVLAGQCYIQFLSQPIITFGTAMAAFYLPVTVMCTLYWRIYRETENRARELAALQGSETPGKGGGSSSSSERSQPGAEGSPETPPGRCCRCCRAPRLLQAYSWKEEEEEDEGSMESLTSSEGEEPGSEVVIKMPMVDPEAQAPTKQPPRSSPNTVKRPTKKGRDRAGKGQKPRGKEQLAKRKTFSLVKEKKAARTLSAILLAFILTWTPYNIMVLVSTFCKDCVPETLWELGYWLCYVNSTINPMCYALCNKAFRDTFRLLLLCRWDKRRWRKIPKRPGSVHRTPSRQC

[18] = target: Muscarinic acetylcholine receptor M2 (Homo sapiens) (UniProt P08172); assay: Agonist activity at recombinant human M2 receptor expressed in CHOK1 cells assessed as increase in cAMP accumulation at 10 uM measured after 10 mins by HTRF assay relative to control; type: functional, cell-based
Muscarinic acetylcholine receptor M2 (Homo sapiens), sequence (P08172 whole entry): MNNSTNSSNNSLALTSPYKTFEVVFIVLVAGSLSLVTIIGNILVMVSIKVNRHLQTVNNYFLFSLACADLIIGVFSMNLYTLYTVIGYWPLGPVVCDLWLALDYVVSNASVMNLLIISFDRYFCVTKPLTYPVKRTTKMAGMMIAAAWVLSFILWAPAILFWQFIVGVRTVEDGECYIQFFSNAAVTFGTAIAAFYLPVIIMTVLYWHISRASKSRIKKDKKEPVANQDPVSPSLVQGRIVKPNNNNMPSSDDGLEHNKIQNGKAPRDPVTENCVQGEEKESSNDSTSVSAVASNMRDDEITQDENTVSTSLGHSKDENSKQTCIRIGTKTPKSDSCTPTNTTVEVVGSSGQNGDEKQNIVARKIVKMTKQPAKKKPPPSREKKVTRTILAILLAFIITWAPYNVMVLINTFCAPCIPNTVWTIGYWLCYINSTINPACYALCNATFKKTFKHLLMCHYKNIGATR

[19] = target: Mu-type opioid receptor (Homo sapiens) (UniProt P35372); assay: Agonist activity at recombinant human MOR expressed in CHOK1 cells assessed as increase in cAMP accumulation at 10 uM measured after 10 mins by HTRF assay relative to control; type: functional, cell-based
[20] = target: 5-hydroxytryptamine receptor 2A (Homo sapiens) (UniProt P28223); assay: Agonist activity at human 5-HT2A receptor expressed in HEK293 cells assessed as increase in IP1 accumulation at 10 uM measured after 30 mins by HTRF method relative to control; type: functional, cell-based
5-hydroxytryptamine receptor 2A (Homo sapiens), sequence (P28223 whole entry): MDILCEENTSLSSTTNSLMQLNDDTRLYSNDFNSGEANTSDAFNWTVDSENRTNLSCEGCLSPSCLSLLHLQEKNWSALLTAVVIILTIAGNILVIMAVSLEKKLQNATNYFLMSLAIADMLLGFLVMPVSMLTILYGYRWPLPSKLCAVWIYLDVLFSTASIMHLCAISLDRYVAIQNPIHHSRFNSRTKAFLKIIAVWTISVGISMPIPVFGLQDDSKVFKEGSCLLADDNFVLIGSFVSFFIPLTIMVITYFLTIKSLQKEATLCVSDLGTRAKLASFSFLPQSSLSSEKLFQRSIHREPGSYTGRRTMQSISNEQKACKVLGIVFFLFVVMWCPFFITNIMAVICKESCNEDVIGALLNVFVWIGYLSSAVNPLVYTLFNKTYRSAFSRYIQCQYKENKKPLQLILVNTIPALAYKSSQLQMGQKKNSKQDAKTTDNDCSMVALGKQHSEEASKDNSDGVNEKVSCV

[21] = target: 5-hydroxytryptamine receptor 2B (Homo sapiens) (UniProt P41595); assay: Agonist activity at human 5-HT2B receptor expressed in CHOK1 cells assessed as increase in IP1 accumulation at 10 uM measured after 30 mins by HTRF method relative to control; type: functional, cell-based
5-hydroxytryptamine receptor 2B (Homo sapiens), sequence (P41595 whole entry): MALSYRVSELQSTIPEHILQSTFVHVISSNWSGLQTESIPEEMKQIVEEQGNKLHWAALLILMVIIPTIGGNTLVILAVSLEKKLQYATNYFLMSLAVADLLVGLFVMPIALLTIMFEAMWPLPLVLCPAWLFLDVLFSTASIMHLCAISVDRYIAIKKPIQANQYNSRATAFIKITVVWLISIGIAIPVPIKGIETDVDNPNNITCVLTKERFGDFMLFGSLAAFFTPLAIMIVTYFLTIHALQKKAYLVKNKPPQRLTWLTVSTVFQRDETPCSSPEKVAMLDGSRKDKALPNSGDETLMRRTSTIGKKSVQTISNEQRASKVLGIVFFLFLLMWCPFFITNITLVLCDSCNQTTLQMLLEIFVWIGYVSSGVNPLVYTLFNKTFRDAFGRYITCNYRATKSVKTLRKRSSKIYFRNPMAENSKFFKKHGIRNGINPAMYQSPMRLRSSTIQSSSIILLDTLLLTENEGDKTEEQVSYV

[22] = target: 5-hydroxytryptamine receptor 4 (Homo sapiens) (UniProt Q13639); assay: Agonist activity at recombinant human 5-HT4E expressed in CHOK1 cells assessed as increase in cAMP accumulation at 10 uM measured after 30 mins by HTRF assay relative to control; type: functional, cell-based
5-hydroxytryptamine receptor 4 (Homo sapiens), sequence (Q13639 whole entry): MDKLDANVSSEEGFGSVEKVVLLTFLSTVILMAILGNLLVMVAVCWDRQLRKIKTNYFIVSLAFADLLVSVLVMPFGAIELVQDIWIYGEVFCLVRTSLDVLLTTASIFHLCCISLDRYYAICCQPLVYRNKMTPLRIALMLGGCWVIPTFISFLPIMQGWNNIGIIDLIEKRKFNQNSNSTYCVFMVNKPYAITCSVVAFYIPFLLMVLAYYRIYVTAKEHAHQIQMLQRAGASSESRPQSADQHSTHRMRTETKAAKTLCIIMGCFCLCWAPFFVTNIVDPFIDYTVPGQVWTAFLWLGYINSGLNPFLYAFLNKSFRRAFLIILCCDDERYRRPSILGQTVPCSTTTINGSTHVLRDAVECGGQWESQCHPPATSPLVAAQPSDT

[23] = organism: Homo sapiens; assay: Inhibition of GABA-A receptor benzodiazepine site (unknown origin) at 10 uM by radioligand binding assay relative to control
[24] = target: Epidermal growth factor receptor (Homo sapiens) (UniProt P00533); assay: Displacement of [125I] EGF from EGFR in human A431 cells at 10 uM after 60 mins by scintillation counting method; type: cell-based
[25] = target: T1, Alpha-1A adrenergic receptor (Homo sapiens); assay: Displacement of [3H]prazosin from recombinant human alpha1a receptor at 10 uM after 60 mins by scintillation counting method
[26] = target: D(1A) dopamine receptor (Homo sapiens) (UniProt P21728); assay: Displacement of [3H]SCH 23390 from recombinant human D1 receptor at 10 uM after 60 mins by scintillation counting method
D(1A) dopamine receptor (Homo sapiens), sequence (P21728 whole entry): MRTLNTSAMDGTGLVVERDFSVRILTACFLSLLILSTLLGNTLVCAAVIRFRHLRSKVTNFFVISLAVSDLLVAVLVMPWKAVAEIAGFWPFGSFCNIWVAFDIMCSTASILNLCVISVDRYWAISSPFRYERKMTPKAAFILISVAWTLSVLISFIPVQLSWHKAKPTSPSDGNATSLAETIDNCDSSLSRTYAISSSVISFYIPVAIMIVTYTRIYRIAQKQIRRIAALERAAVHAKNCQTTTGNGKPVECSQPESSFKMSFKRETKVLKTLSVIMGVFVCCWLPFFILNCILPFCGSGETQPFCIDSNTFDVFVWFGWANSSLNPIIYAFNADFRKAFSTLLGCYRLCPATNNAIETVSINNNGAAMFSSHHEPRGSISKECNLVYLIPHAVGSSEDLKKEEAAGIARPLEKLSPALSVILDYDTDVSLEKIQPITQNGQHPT

[27] = Displacement of [3H]diltiazem from L-type calcium channel diltiazem binding site in rat brain after 120 mins by scintillation counting method

N#Cc1cc(S(=O)(=O)Nc2ncns2)ccc1Oc1ccc(-c2cccc(C(F)(F)F)c2)cc1-c1ccnc(CNCCC2CCNCC2)c1
solubility [1]: > 1170 µg/mL | solubility [2]: > 1840 µg/mL | solubility [3]: > 2570 µg/mL | IC50 [4]: 309 to 314 nM | IC50 [5]: 10 to 26 µM | clearance [6]: 17.8 mL/min/kg | CL free [7]: 4759 mL/min/kg | clearance [8]: 59.8 mL/min/kg | CL free [9]: 30218 mL/min/kg | hepatocyte CLint [10]: < 6 µL/min/1e6 cells | Papp [11]: 0.62 ×10⁻⁶ cm/s | IC50 [12]: 5.01 nM | Activity [13]: -2% | Activity [14]: 7% | Activity [15]: -7% | Activity [16]: 7% | Activity [17]: 2% | Activity [18]: -9% | Activity [19]: 21% | Activity [20]: -1% | Activity [21]: 1% | Activity [22]: 0% | inhibition [23]: 35% | inhibition [24]: 35% | inhibition [25]: -4% | inhibition [26]: 60% | IC50 [27]: 5.3 µM | Ki [27]: 4.12 µM
